Source: ChEMBL document CHEMBL1909630, “Azaxanthene based selective glucocorticoid receptor modulators: design, synthesis, and pharmacological evaluation of (S)-4-(5-(1-((1,3,4-thiadiazol-2-yl)amino)-2-methyl-1-oxopropan-2-yl)-5H-chromeno[2,3-b]pyridin-2-yl)-2-fluoro-N,N-dimethylbenzamide (BMS-776532) and its methylene homologue …” (J Med Chem, 2011)
Activity calls are given as the source filed them. The rule behind the calls is not given here.

Experiments:
[1] = biological target: T1, Mineralocorticoid receptor (Homo sapiens, UniProt P08235); experiment: Agonist activity at human mineralocorticoid receptor expressed in human A549 cells by fluorescence polarization assay; assay type: functional, cell-based
T1 sequence (P08235 whole entry): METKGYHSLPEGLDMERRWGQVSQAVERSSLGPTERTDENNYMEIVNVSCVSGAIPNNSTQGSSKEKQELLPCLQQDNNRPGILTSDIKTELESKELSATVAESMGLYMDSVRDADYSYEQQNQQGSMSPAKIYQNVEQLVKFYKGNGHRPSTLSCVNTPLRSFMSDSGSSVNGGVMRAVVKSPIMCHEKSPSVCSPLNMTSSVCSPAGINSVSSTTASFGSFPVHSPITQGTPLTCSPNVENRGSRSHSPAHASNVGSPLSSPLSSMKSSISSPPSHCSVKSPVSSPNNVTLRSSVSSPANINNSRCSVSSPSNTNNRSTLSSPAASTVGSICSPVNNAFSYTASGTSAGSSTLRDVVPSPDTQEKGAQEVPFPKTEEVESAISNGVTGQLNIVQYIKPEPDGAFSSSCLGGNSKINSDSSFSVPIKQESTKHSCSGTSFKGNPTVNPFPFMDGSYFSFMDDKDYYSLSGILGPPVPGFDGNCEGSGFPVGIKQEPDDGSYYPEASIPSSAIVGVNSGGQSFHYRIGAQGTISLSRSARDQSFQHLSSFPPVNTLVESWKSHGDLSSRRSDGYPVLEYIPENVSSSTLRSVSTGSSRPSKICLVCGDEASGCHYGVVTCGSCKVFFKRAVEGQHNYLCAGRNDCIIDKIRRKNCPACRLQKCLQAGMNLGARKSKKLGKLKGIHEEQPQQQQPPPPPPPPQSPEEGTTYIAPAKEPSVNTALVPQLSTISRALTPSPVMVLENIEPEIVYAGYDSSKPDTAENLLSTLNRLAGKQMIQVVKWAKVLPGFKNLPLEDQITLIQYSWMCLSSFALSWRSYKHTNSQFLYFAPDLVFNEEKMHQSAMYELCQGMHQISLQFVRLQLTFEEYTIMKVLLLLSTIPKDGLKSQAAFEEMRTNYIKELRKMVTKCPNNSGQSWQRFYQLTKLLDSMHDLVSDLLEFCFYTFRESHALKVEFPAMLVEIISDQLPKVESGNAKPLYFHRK

[2] = biological target: T2, Glucocorticoid receptor (Homo sapiens, UniProt P04150); experiment: Transactivation activity at glucocorticoid receptor alpha human 13D3/Huh7 cells assessed as induction of TAT activity after 4 hrs by spectrophotometry; assay type: cell-based, Huh-7
T2 sequence (P04150 whole entry): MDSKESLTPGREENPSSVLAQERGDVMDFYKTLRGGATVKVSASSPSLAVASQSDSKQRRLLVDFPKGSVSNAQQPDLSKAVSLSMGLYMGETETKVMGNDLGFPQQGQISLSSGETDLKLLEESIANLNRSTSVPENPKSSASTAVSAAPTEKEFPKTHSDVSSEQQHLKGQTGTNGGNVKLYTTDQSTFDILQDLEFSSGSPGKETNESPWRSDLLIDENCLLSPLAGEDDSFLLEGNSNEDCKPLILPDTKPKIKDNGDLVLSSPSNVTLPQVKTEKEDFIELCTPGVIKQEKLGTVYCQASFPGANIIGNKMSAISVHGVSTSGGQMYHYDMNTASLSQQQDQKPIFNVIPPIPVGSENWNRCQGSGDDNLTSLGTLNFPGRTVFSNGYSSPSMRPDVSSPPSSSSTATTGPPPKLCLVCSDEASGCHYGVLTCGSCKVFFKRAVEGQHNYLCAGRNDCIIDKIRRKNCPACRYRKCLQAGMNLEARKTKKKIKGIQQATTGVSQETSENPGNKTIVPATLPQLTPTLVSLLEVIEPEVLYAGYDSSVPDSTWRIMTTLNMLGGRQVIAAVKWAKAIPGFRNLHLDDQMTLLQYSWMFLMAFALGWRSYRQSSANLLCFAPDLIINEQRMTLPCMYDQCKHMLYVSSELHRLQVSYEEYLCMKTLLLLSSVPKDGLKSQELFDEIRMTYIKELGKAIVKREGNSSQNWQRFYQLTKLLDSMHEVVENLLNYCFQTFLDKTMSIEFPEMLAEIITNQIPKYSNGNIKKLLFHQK

[3] = biological target: T2, Glucocorticoid receptor; experiment: Transactivation activity at GR-alpha in human NP1 Hela cells assessed as inhibition of GAL4-DBD after 20 hrs by luciferase reporter gene assay; assay type: cell-based
[4] = system: MG-63; experiment: Induction of glutamine synthase expression in human MG63 cells after overnight incubation by spectrophotometry; assay type: cell-based
[5] = system: Blood; experiment: Antiinflammatory activity in human whole blood assessed as inhibition of LPS-induced TNFalpha production after overnight incubation by ELISA; assay type: functional, tissue-based
How it was run: (§1)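 Whole blood from two donors per experiment was collected into ACD-A. Compounds were added and the blood was incubated about 20 h at 37 °C under 5% CO2. Blood was then stimulated for 5 h with LPS (final 100 ng/mL, for TNFα) or IL-1β (final 10 ng/mL, for IL-8). Plasma TNFα or IL-8 was measured by ELISA. Efficacy was expressed as % of dexamethasone, and values are means of at least two experiments.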

[6] = system: Blood; experiment: Antiinflammatory activity in human whole blood assessed as inhibition of TNF-alpha-induced IL-8 production after overnight incubation by ELISA relative to dexamethasone; assay type: functional
[7] = system: Blood; experiment: Antiinflammatory activity in human whole blood assessed as inhibition of IL-1beta-induced IL-8 production after overnight incubation by ELISA; assay type: functional, tissue-based; how it was run: as §1
[8] = Tmax in Sprague-Dawley rat at 50 mg/kg, po; assay type: ADME, organism-based; set-up: dose 50 mg/kg, route oral; settings: in vivo
How it was run: (§2)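 Male Sprague-Dawley rats received a single intravenous (1 mg/kg) or oral (10 or 50 mg/kg) dose. Plasma pharmacokinetic parameters were derived from these profiles.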

[9] = AUC in Sprague-Dawley rat at 1 mg/kg, iv; assay type: ADME, organism-based; set-up: dose 1 mg/kg, route intravenous; settings: plasma; how it was run: as §2
[10] = AUC in Sprague-Dawley rat at 50 mg/kg, po; assay type: ADME, organism-based; set-up: dose 50 mg/kg, route oral; settings: plasma; how it was run: as §2
[11] = Volume of distribution at steady state in Sprague-Dawley rat at 1 mg/kg, iv; assay type: ADME, organism-based; set-up: dose 1 mg/kg, route intravenous; settings: in vivo, read-out: Vdss; how it was run: as §2
[12] = Oral bioavailability in Sprague-Dawley rat at 10 mg/kg; assay type: ADME, organism-based; settings: in vivo; how it was run: as §2
[13] = Membrane permeability by PAMPA; assay type: ADME
[14] = Drug level in plasma of Sprague-Dawley rat at 30 mg/kg, po measured after 6 hrs; assay type: ADME, organism-based; set-up: dose 30 mg/kg, route oral; settings: read-out: Drug uptake
How it was run: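 Plasma exposure was measured in Sprague-Dawley rats 6 h after a single oral dose of 30 mg/kg given in the carrageenan paw edema study.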

[15] = system: Rattus norvegicus; experiment: Antiinflammatory activity in Freund's complete adjuvant-induced Lewis rat arthritis model assessed as reduction in paw swelling at 25 mg/kg/day, po qd for 21 days; assay type: functional, organism-based
How it was run: (§3)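 Male Lewis rats were inoculated with Mycobacterium butyricum in incomplete Freund's adjuvant. Oral dosing was daily and preventative, running from day 0 to day 21. Onset and progression of arthritis were followed, and ED50 was estimated from the dose response.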

[16] = system: Blood; experiment: Antiinflammatory activity in Sprague-Dawley rat whole blood assessed as inhibition of LPS-induced TNFalpha production
[17] = system: Rattus norvegicus; experiment: Antiinflammatory activity in Freund's complete adjuvant-induced Lewis rat arthritis model assessed as reduction in paw swelling at 50 mg/kg/day, po qd for 21 days; assay type: functional, organism-based; how it was run: as §3

| EC50 [1] [nM] | EC50 [2] [nM] | EC50 [3] [nM] | EC50 [4] [nM] | EC50 [5] [nM] | EC50 [7] [nM] | Tmax [8] [h] | AUC [9] [ng·h/mL] | AUC [10] [ng·h/mL] | Vd [11] [L/kg] | bioavailability [12] [%] | permeability [13] | concentration at 6 h [14] [nM] | EC50 [16] [nM] | Structure (SMILES) | Imax [6] [%] | Activity [15] | Activity [17] |
| --- | --- | --- | --- | --- | --- | --- | --- | --- | --- | --- | --- | --- | --- | --- | --- | --- | --- |
| > 5000 | 88 | 113 | 207 | 379 | 628 | 3.3 | 526 | 28100 | 0.5 | 17 | permeable | 1110 | 215 | CCN(C)C(=O)c1ccc(-c2ccc3c(n2)Oc2ccccc2[C@@H]3C(C)(C)C(=O)Nc2nncs2)cc1F | 76 | Active | – |
| > 5000 | 150 | 143 | 44 | 830 | 1140 | 1.7 | 342 | 20200 | 1 | 20 | permeable | 788 | 189 | CN(C)C(=O)c1ccc(-c2ccc3c(n2)Oc2ccccc2[C@H]3C(C)(C)C(=O)Nc2nncs2)cc1F | 55 | – | Active |
